Values after ≈ are worked out from the molar mass of the structure shown. Active and inactive are the calls of the source. The calls are words filed in the database; no cut-off is given here.

Data set [1] has as its system Bacillus subtilis. In words: Antimicrobial activity against Bacillus subtilis 104 by serial dilution method. The format is functional. The following applies: for MIC: Bacillus subtilis, 104.
The subject of data set [2] is Staphylococcus aureus. In words: Antimicrobial activity against Staphylococcus aureus 11 by serial dilution method. The format is functional. The conditions noted are these: for MIC: Staphylococcus aureus, 11.
Data set [3] has as its system Clostridium perfringens. In words: Antimicrobial activity against Clostridium perfringens 2 by serial dilution method. It is filed as functional. The conditions noted are these: for MIC: Clostridium perfringens, 2. The gist of the method: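 Broth MICs were determined by serial dilution of the hydrazones, run in triplicate. Where results differed, the standard deviation of the three determinations is reported.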

Data set [4] concerns Mycolicibacterium phlei. The data set can be described thus: Antimicrobial activity against Mycobacterium phlei 111 by serial dilution method. It is filed as functional. The conditions noted are these: for MIC: Mycolicibacterium phlei, 111.
The test system of data set [5] is Mycobacterium tuberculosis. The data set can be described thus: Antimicrobial activity against Mycobacterium tuberculosis H37Rv by agar dilution method. The format is functional. The following applies: for MIC: Mycobacterium tuberculosis, H37Rv. The method in brief: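 Agar dilution: the hydrazone is dissolved in warm Middlebrook agar and serially diluted into two quadrants of a quartered dish, with two drug-free quadrants. After cooling, 0.1 mL of M. tuberculosis suspension (McFarland no. 1, set spectrophotometrically) is inoculated. Plates are incubated 14 days at 37 °C under 5% CO2 and scored for colonies. Run in duplicate.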

For data set [6], the system named is Vaccinia virus. In words: Antiviral activity against Vaccinia virus infected in L929 cells assessed as reduction in plaque formation after 3 to 4 days by crystal violet staining method. The format is functional, organism-based. The following applies: Orthopoxvirus vaccinia.
Data set [7] has as its system L929. In words: Cytotoxicity against mouse L929 cells by microscopic analysis. It is filed as cell-based.

Regarding `CO[C@H]1/C=C/O[C@@]2(C)Oc3c(C)c(O)c4c(O)c(c(/C=N/NC(=O)CN5CCN(c6ccc(F)cc6)CC5)c(O)c4c3C2=O)NC(=O)/C(C)=C\C=C\[C@H](C)[C@H](O)[C@@H](C)[C@@H](O)[C@@H](C)[C@H](OC(C)=O)[C@@H]1C`, the “log(1/C)” value in data set [1] came to 5.3; in data set [2] it was 7.06; in data set [3] it was 8.51; in data set [4], 5.22; in data set [5], 4.81. The MIC worked out at 4.8 µg/mL (≈ 5 µM) in data set [1]; 0.084 µg/mL (≈ 0.0875 µM) in data set [2]; 0.005 µg/mL (≈ 0.00521 µM) in data set [3]; 5.75 µg/mL (≈ 5.99 µM) in data set [4]; 15 µg/mL (≈ 15.6 µM) in data set [5]. Moreover, in data set [6], the outcome was inactive. Also, the Activity entry in data set [7] is “Toxic”.

With `CO[C@H]1/C=C/O[C@@]2(C)Oc3c(C)c(O)c4c(O)c(c(/C=N/NC(=O)CN5CCN(c6ccc(C#N)cc6)CC5)c(O)c4c3C2=O)NC(=O)/C(C)=C\C=C\[C@H](C)[C@H](O)[C@@H](C)[C@@H](O)[C@@H](C)[C@H](OC(C)=O)[C@@H]1C`, the “log(1/C)” value in data set [1] came out at 4.77; in data set [2], 7.07; in data set [3] it was 8.14; in data set [4], 4.65; in data set [5], 4.72. The MIC in data set [1] turned out to be 16.3 µg/mL (≈ 16.9 µM); in data set [2], 0.082 µg/mL (≈ 0.0848 µM); in data set [3], 0.007 µg/mL (≈ 0.00724 µM); in data set [4], 21.5 µg/mL (≈ 22.2 µM); in data set [5] it was 18.6 µg/mL (≈ 19.2 µM). Moreover, the result in data set [6] was inactive. For the same compound, in data set [7], the Activity result was “Toxic”.

As to `CO[C@H]1/C=C/O[C@@]2(C)Oc3c(C)c(O)c4c(O)c(c(/C=N/NC(=O)CN5CCN(c6ccc(Br)cc6)CC5)c(O)c4c3C2=O)NC(=O)/C(C)=C\C=C\[C@H](C)[C@H](O)[C@@H](C)[C@@H](O)[C@@H](C)[C@H](OC(C)=O)[C@@H]1C`, the “log(1/C)” value is listed as 5.31 in data set [1]; 7.46 in data set [2]; 8.23 in data set [3]; 5.22 in data set [4]; 5.08 in data set [5]. In addition, the MIC stood at 5 µg/mL (≈ 4.9 µM) in data set [1]; 0.035 µg/mL (≈ 0.0343 µM) in data set [2]; 0.006 µg/mL (≈ 0.00588 µM) in data set [3]; 6.13 µg/mL (≈ 6 µM) in data set [4]; 8.4 µg/mL (≈ 8.23 µM) in data set [5]. The result in data set [6] was inactive. Moreover, the Activity result in data set [7] was “Toxic”.

One may read the MIC as the least concentration at which growth counts as inhibited.

The values are drawn from ChEMBL document CHEMBL3244145, “Synthesis and quantitative structure--activity relationships of some antibacterial 3-formylrifamycin SV N-(4-substituted phenyl)piperazinoacethydrazones” (J Med Chem, 1978).
